Screening data as filed in PubChem.
Tb hexokinase: T. brucei hexokinase 1 inhibition; hit rate 0.11% among 220,000; recombinant TbHK1, G6PDH-coupled NADH A340; inhibition, % at 10 µM;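 active = inhibition of 50% or more in the single-dose primary screen; inactive = inhibition below 50%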
RanGTP-Impb inh: inhibitors of RanGTP-importin-beta interaction, primary screen, biochemical, FRET, CFP-Ran, YFP-importin-beta, homogeneous; cell-free CFP-Ran/YFP-importin-beta FRET ratio; inhibition, % (test concentration not listed); hit rate 1.1% among 300,000; AID 2216;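 active = more than half of the replicate wells show a fall in the fluorescence ratio signal beyond about 16%, limit read from the data, passing the limit was not always enough; inconclusive = exactly half of the replicate wells pass the set limit; inactive = fewer than half of replicates pass the limit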;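 also: 0% = DMSO wells and 100% = Ran loaded with GDP instead of GTP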
Runt-CBFb FRET: Runt domain-CBFb interaction inhibition | hit rate 0.46% among 220,000 | Q01196+Q13951 | inhibition, % at 20 µM | Cerulean-Runt/Venus-CBFb FRET ratio 530/480, 1 h | AID 1496;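 active = inhibition over about 50% at 20 µM in the single-dose screen, limit read from the data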;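 also: 0% = DMSO wells and 100% = excess unlabeled CBFb competitor control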
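Buffer or medium: Tris pH 7.5 buffer with BSA. Assay system: Cerulean-labeled Runt domain protein. Amount: each fluorescent fusion protein 100 nM. Read-out basis: loss of energy transfer signal. Incubation: 1 h compound exposure, room temperature. Probe or stimulus: Venus-CBFb binding partner, 100 nM. Detection: FRET, excitation 422 nm, emission at 530 and 480 nm.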
Hck Nef HTS: inhibitors of human Hck kinase activated by Nef. Recombinant Hck-YEEI plus Nef, Z-Lyte FRET kinase assay. inhibition, % at 20 µM. P08631. hit rate 0.68% among 220,000. AID 463187;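 active = Hck-Nef kinase inhibition above about 50%, limit read from the data; inactive = inhibition below that limit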;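 also: 0% = DMSO with Hck plus Nef and 100% = Hck alone without Nef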
Target sequence (P08631 whole entry, looked up): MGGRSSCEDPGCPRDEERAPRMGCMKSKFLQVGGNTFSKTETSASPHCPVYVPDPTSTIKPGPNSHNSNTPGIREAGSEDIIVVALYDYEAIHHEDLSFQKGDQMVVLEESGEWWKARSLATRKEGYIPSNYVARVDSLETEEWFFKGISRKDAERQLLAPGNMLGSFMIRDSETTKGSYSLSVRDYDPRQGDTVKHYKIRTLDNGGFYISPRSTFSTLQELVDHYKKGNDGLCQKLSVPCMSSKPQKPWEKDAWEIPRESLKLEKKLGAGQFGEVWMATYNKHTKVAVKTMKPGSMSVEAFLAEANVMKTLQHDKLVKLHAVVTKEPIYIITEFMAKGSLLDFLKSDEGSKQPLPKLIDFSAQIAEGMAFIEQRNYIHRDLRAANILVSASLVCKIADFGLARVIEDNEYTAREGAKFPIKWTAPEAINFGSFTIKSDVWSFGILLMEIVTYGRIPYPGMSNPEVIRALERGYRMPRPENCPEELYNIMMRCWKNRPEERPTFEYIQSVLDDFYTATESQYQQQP
Runt-SMMHC FRET: Runt domain-CBFb-SMMHC interaction inhibition. Cerulean-Runt/Venus-CBFb-SMMHC FRET ratio 530/480, 1 h. inhibition, % at 20 µM. hit rate 0.74% among 220,000. AID 1434;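 active = mean inhibition across duplicate retests at 20 µM reaching about 50%, limit read from the data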;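 also: 0% = DMSO wells and 100% = wells with excess untagged CBFb-SMMHC; inhibitors lower the FRET ratio by blocking Runt binding to CBFb-SMMHC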
p97 ATPase inh: blocks human p97 ATPase activity | recombinant p97 ATPase, Kinase-Glo ATP luminescence, 3 h | inhibition, % at 8 µM | hit rate 0.42% among 220,000 | AID 1481; in the data active = inhibition above about 15%;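 also: 0% = DMSO vehicle and 100% = wells lacking enzyme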
Numbers without * were called inactive; ? = inconclusive; . = no result given. Only some compounds are listed: those with a hit (about 2.1% of all), similar ones and a draw of the others.

SMILES	Tb hexokinase	RanGTP-Impb inh	Runt-CBFb FRET	Hck Nef HTS	Runt-SMMHC FRET	p97 ATPase inh
COc1ccc(CC(=O)N(C)Cc2cccc(OC)c2OC)cc1S(=O)(=O)N1CCOCC1	.	0.4	.	.	.	.
Oc1ccc(N=Nc2ccc3ccccc3c2)cc1	.	-0.1	.	.	.	.
CCCCC(C(=O)O)C(C)CC(=O)Nc1cccc(C(=O)O)c1 (stereo unspecified)	-1.8	8.1	-2.0	-2.6	-1.9	4.1
Cc1ccc(CNc2nc(C)nc3sc4c(c23)CCC4)cc1	-3.1	25.5*	-1.8	1.1	-0.3	1.9
Cc1ccc(CNC(=O)CSc2nc(=O)n3cccc(C)c3n2)cc1	.	-1.2	.	.	.	.
CCCn1c(-c2ccc[nH]c2=O)nc2cc(C)c(C)cc21	-15.3	1.6	1.3	1.6	-4.6	-2.4
CCN1CCc2c(C#N)c(N3CCCCC3)nc(NCc3ccccc3)c2C1	-9.3	1.1	17.4	7.2	23.1	1.6
Cc1ccc2nc3c(cc(C(=O)NC4CCCC4)c(=N)n3C3CCCCC3)c(=O)n2c1	.	182.3*	.	.	.	.
O=C1/C(=C\c2ccco2)CCC/C1=C\c1ccco1	7.8	-13.7	27.8	9.0	2.2	3.5
O=C1NC(c2ccccn2)Nc2sc3c(c21)CCC3 (stereo unspecified)	-2.3	-2.0	6.4	2.1	-3.1	-1.1
COCCn1c(CCC(=O)O)ccc1-c1cccs1	2.5	6.2	31.4	6.0	55.1*	4.4
O=C(O)c1ccccc1-c1nc2ccccc2c(=O)[nH]1	-5.6	25.1*	-0.4	-0.5	-0.2	1.6
O=C(N/N=C/c1sc(=O)[nH]c1-[n+]1ccc2ccccc2c1)c1ccccc1[O-]	.	24.1*	.	.	.	.
COc1ccc2nc(N3CCC(C)CC3)c(C#N)cc2c1	-3.0	45.3*	70.7*	0.0	70.2*	4.3
COc1cc(OC)c2c(c1)O/C(=C\c1ccccc1)C2=O	.	-3.4	.	.	.	.
N#Cc1c(N)n(-c2ccc(C(=O)O)cc2)c2nc3ccccc3nc12	-2.4	50.3*	92.2*	43.0	81.7*	2.7
COc1ccc(-c2cc(=O)oc3cc(OC(=O)C4CCCCC4)c(Cl)cc23)cc1	33.8	20.7*	66.6*	40.0	58.5*	7.3
CCN1CCS/C1=C/C=C/C1=[N+](CC)CCS1	3.3	-2.8	139.6*	0.6	120.5*	3.0
N#Cc1c(-c2ccc(F)cc2)c2c([nH]c1=O)-c1ccccc1OC2	-3.9	101.1*	59.8*	126.0*	80.2*	6.6
COC(=O)c1ccccc1S(=O)(=O)N1CCC(C(=O)N(C)CCOc2ccccc2)CC1	.	2.6	.	.	.	.
COC(=O)c1ccc(Oc2c(C(F)(F)F)oc3c(CN4CCN(C)CC4)c(O)ccc3c2=O)cc1	-17.9	39.2*	-9.4	-1.1	-30.7	5.4
Cc1ccc(S(=O)(=O)N2CCC(C(=O)NCCC3=CCCCC3)CC2)c(C)c1	.	3.7	.	.	.	.
CCOc1cc(/C=C2\CCCc3c2nc2ccccc2c3C(=O)O)ccc1OC	.	46.9*	.	.	.	.
Cc1cccc2cc(C#N)c(SCC(=O)N3CC(=O)Nc4ccccc43)nc12	-1.0	7.7	-1.4	3.0	-8.0	7.8
O=c1c2ccccc2[nH]c2ccc(F)cc12	-10.6	115.6*	3.4	71.0*	87.0*	9.0
SMILES	Tb hexokinase	RanGTP-Impb inh	Runt-CBFb FRET	Hck Nef HTS	Runt-SMMHC FRET	p97 ATPase inh
O=c1[nH]c(NCCO)c(N=Cc2ccccc2)c(=O)[nH]1	.	163.9*	.	.	.	.
Cn1/c(=N/N=C/c2ccccn2)sc2ccccc21	-30.7	.	-0.7	17.5	-6.1	0.1
COCCCNC(=O)c1cc2c(=O)n3cccc(C)c3nc2n(C(C)C)c1=N	-7.0	187.8*	17.9	166.9*	57.4*	-1.4
CCOCCCNc1nc2c(-c3ccccc3)nnn2c2ccccc12	-15.1	33.7*	-4.9	-6.8	-3.3	11.2
N#Cc1ccc(CN(c2ccncc2)S(=O)(=O)c2ccccc2)cc1	.	-1.0	.	.	.	.
Cc1cc(OCC#N)nc(N)n1	1.3	?	-0.7	24.6	1.8	1.6
C=CCn1c(Cc2cccs2)nnc1SCC(=O)c1ccc2ccccc2c1	9.0	-0.4	-1.5	8.3	-2.4	1.8
CCC(OCC(O)CN1CCN(CCN2C(=O)c3cccc4cccc(c34)C2=O)CC1)c1ccccc1 (stereo unspecified)	-26.0	29.9*	-5.5	0.3	-4.5	-9.2
O=C(NCCOc1ccc(Cl)cc1)c1ccco1	.	-3.0	.	.	.	.
COc1ccccc1N1CCN(C(=O)CCc2c[nH]c3ccccc23)CC1	7.6	3.7	-1.2	-11.9	0.5	-5.6
COc1ccc(CNCC(=O)Nc2cc(OC)cc(OC)c2)cc1	.	-3.1	.	.	.	.
O=C(Cc1c(O)c2ccccc2[nH]c1=O)NCc1ccccc1F	54.1*	4.0	2.3	5.2	0.7	0.6
O=C(CCC(=O)N1CCCCCC1)NCc1ccc(F)cc1	.	0.5	.	.	.	.
Cc1cc(C)n(CC(=O)N2CCCC(N3CCN(c4ccc(F)cc4)CC3)C2)n1 (stereo unspecified)	.	3.3	.	.	.	.
CCOC(=O)N1CCC(Nc2nc3ccccc3nc2NS(=O)(=O)c2ccc(Cl)cc2)CC1	-4.8	19.3*	10.8	0.6	34.4	-1.9
Nc1cccc2nc3ccccc3cc12	-13.4	175.5*	19.8	75.7*	57.8*	-6.6
N#Cc1c(-c2cccnc2)c2c([nH]c1=O)-c1ccccc1OC2	-43.9	112.8*	9.8	130.1*	81.6*	8.7
CCn1c(=N)c(S(=O)(=O)c2ccc(C)cc2)cc2c(=O)n3ccccc3nc21	-6.1	-1.4	.	14.4	.	0.0
C/C(CC(=O)Nc1c(C)cc(C)cc1C)=N\NC(=O)c1cnccn1	-0.8	?	0.1	4.9	4.9	-2.1
Cc1csc(NC(=O)c2cc(=O)[nH]c3ccc(S(=O)(=O)N4CCOCC4)cc23)n1	-10.8	4.9	79.5*	26.0	118.2*	5.9
CCCn1c(C(C)NC(=O)c2ccccc2)nc2ccccc21 (stereo unspecified)	-7.4	-0.2	-1.1	1.2	1.0	-4.0
COc1ccccc1C1CC(c2cccs2)=Nc2ccccc2S1 (stereo unspecified)	-8.5	4.0	33.0	-2.3	5.3	-2.6
Oc1c(Cl)cc(Cl)cc1/C=N/Nc1ncc(Br)cn1	-9.8	-1.6	-2.4	17.2	-15.3	1.0
CN1CCC(N(C)C(=O)c2ccccc2Nc2ccc(SC(F)F)cc2)CC1	-6.4	-3.9	-0.2	1.6	3.6	1.7
CN1CCCC1CCNc1ccc2c(=O)c3ccccc3oc2c1 (stereo unspecified)	.	49.2*	.	.	.	.
COc1cc([N+](=O)[O-])ccc1N/C=C/C(=O)c1cccs1	-5.4	26.5*	-48.3	2.7	-6.4	-6.3
